Data set [1] is described as follows: Lipophilicity (Rm) (liquid chromatography). Format: physicochemical. Summed up: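 Rm is measured for drug cations at pH 2 by liquid-liquid chromatography on a cellulose support.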
Data set [2] concerns P388. The data set is described as follows: In vivo inhibition of P388 in mice for optimal (highest nonacutely toxic) dose (OD). Format: functional, Mus musculus. Summed up: (§1)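 F1 (DBA/2J × C57BlJ) mice, 19-21 g, either sex, inoculated with 10^6 P388 leukemia cells on day 0. Drug given ip in 0.1 mL 30% aqueous ethanol on days 1, 5 and 9, as a solution or, at highest doses, as a sonicated suspension. Doses stepped down from a toxic level at 0.67-fold intervals. Groups of six mice; ILS relative to 20-30 controls. OD is the highest nonacutely toxic daily dose.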

Data set [3] deals with L1210. The data set is described as follows: In vitro test for 50% reduction of cell number (of control) after 70 hr incubation with cultures of murine L1210 leukemia cells. Format: functional. The note with it: Mus musculus, L1210, 70 h; read-out: ID50 (the source's name).
Data set [4] in a line: Binding affinity towards poly[d(A-T)] (fluorometric method). Format: ADME. Summed up: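 Log R for binding to poly[d(A-T)] measured fluorometrically, corrected for quenching.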
Data set [5] deals with P388. In words: Dose of drug needed to provide a percentage increase in life span of tumor-bearing mice in vivo of […]% compared to untreated controls after inoculation of 10e6 P388 leukemia cells; h=ILS of >50% could not be obtained at any dose level. Format: functional, organism-based. Conditions: Mus musculus.
The subject of data set [6] is P388. In words: Tumor cell selectivity (ILSmax values) was evaluated in vivo for the percentage increase in life span of treated animals over that of P388 tumor bearing untreated control animals; h=ILS of >50% could not be obtained at any dose level. Format: functional, organism-based. The note with it: Mus musculus. Summed up:
as §1

The test system of data set [7] is P388. The data set is described as follows: In vivo tumor cell selectivity (ILSmax values)for percentage increase in life span of treated animals over that of P388 tumor bearing untreated control animals. Format: functional, Mus musculus.
The test system of data set [8] is P388. In words: Tumor cell selectivity (ILSmax values) was evaluated in vivo for the percentage increase in life span of treated animals over that of P388 tumor bearing untreated control animals; h=ILS of >20% could not be obtained at any dose level. Format: functional, organism-based. The note with it: Mus musculus. The essentials:
as §1

pIC50: −log10 of the molar value.

`CS(=O)(=O)Nc1ccc(Nc2c3ccccc3nc3ccc(Cl)cc23)cc1` registered a Rm in data set [1] of 0.15. The compound also had an OD in data set [2] of 150 mg/kg/day. For the same compound, the pIC50 in data set [3] was 5.42. In addition, in data set [4], the “Log K” value was determined as 5.62. For the same compound, the D50 entry in data set [5] is on record as “ILS not obtained”. Moreover, the Activity result in data set [6] was “ILS not obtained”.
For `COP(=O)(Nc1ccc(Nc2c3ccccc3nc3cc([N+](=O)[O-])ccc23)cc1)OC`, the Rm in data set [1] is given as 0.14. Further, in data set [2], the OD came to 8.9 mg/kg/day. The pIC50 in data set [3] is 7.13. The same compound returned an Activity in data set [7] of 22%. In data set [4], the “Log K” value is 6.73. For the same compound, the D50 entry in data set [5] is recorded as “ILS not obtained”.
`COc1cc(NP(=O)(OC)OC)ccc1Nc1c2ccccc2nc2ccc(C)cc12`: the Rm in data set [1] stood at 0.55. The compound also gave an OD in data set [2] of 30 mg/kg/day. For the same compound, in data set [3], the pIC50 is 6.01. The same compound came in with an Activity in data set [7] of 25%. Also, the “Log K” value in data set [4] is listed as 5.28. In addition, in data set [5], the D50 result is recorded as “ILS not obtained”.
On to `COP(=O)(Nc1ccc(Nc2c3ccccc3nc3ccc(C)cc23)cc1)OC`, for which the Rm in data set [1] turned out to be 0.43. In data set [2], this compound had an OD of 20 mg/kg/day. For the same compound, in data set [3], the pIC50 was 6.54. Also, the Activity in data set [7] was found to be 36%. For the same compound, the “Log K” value in data set [4] came to 6.09. Besides, the D50 entry in data set [5] is on record as “ILS not obtained”.
Compound `CS(=O)(=O)Nc1ccc(Nc2c3ccccc3nc3cc(S(C)(=O)=O)ccc23)cc1` showed a Rm in data set [1] of -0.2. The OD in data set [2] was 150 mg/kg/day. For the same compound, the pIC50 in data set [3] was less than 5.66. Besides, the “Log K” value in data set [4] stood at 5.3. Besides, the D50 entry in data set [5] is listed as “ILS not obtained”. The Activity result in data set [6] was “ILS not obtained”.
In data set [1], `CS(=O)(=O)Nc1ccc(Nc2c3ccccc3nc3cc([N+](=O)[O-])ccc23)cc1` had a Rm of -0.18. The same compound had an OD in data set [2] of 8.9 mg/kg/day. Besides, the pIC50 in data set [3] is 7.05. The same compound showed an Activity in data set [7] of 43%. In data set [4], the “Log K” value was 6.51. The D50 result in data set [5] is “ILS not obtained”.
In data set [1], `COP(=O)(Nc1ccc(Nc2c3ccccc3nc3ccc(Cl)cc23)cc1)OC` came in with a Rm of 0.37. In data set [2], this compound returned an OD of 100 mg/kg/day. In data set [3], the pIC50 is 6.05. For the same compound, the “Log K” value in data set [4] came to 6.17. In data set [5], the D50 entry was “ILS not obtained”. In data set [6], the Activity entry is listed as “ILS not obtained”.
In data set [1], `COc1ccc2nc3ccccc3c(Nc3ccc(NS(C)(=O)=O)cc3)c2c1` returned a Rm of -0.04. In addition, the Activity result in data set [8] is listed as “ILS not obtained”. The compound also yielded an OD in data set [2] of 150 mg/kg/day. The pIC50 in data set [3] was 5.60. In addition, the “Log K” value in data set [4] is reported as 6. Moreover, in data set [5], the D50 result is recorded as “ILS not obtained”.
`COc1ccc2nc3ccccc3c(Nc3ccc(NP(=O)(OC)OC)cc3)c2c1`: the Rm in data set [1] was 0.29. This compound gave an OD in data set [2] of 45 mg/kg/day. In addition, in data set [3], the pIC50 was 6.04. This compound also yielded an Activity in data set [7] of 38%. For the same compound, the “Log K” value in data set [4] is on record as 6.25. Besides, the D50 result in data set [5] is “ILS not obtained”.
As to `Cc1ccc2nc3ccccc3c(Nc3ccc(NS(C)(=O)=O)cc3)c2c1`, the Rm in data set [1] was 0.14. This compound also returned an OD in data set [2] of 100 mg/kg/day. Also, in data set [3], the pIC50 is 6.17. Also, in data set [7], the Activity is 39%. The “Log K” value in data set [4] was 5.7. The D50 result in data set [5] is “ILS not obtained”.
The compound `CNC(=O)c1cccc2c(Nc3ccc(NS(C)(=O)=O)cc3)c3ccccc3nc12` had a Rm in data set [1] of -0.1. Besides, the OD in data set [2] stood at 150 mg/kg/day. For the same compound, the pIC50 in data set [3] is 6.61. Also, the Activity in data set [7] is 41%. Further, in data set [4], the “Log K” value was found to be 6.22. In addition, the D50 result in data set [5] is recorded as “ILS not obtained”.
In data set [1], `COc1cc(NS(C)(=O)=O)ccc1Nc1c2ccccc2nc2ccc(C)cc12` showed a Rm of 0.4. The OD in data set [2] was 69 mg/kg/day. The pIC50 in data set [3] was 5.85. The compound further had an Activity in data set [7] of 34%. The “Log K” value in data set [4] was determined as 5.35. Moreover, the D50 entry in data set [5] is on record as “ILS not obtained”.

The values are drawn from ChEMBL document CHEMBL1122747, “Potential antitumor agents. 42. Structure-activity relationships for acridine-substituted dimethyl phosphoramidate derivatives of 9-anilinoacridine” (J Med Chem, 1984).
